ChEMBL document CHEMBL5385966, “Synthesis and biological evaluation of new naphthalimide-thiourea derivatives as potent antimicrobial agents active against multidrug-resistant Staphylococcus aureus and Mycobacterium tuberculosis” (RSC Med Chem, 2024)
≈ marks a conversion by molar mass, not a printed value. Calls of active or inactive are those of the source. The calls are words filed in the database; no cut-off is given here.

Assays:
[1] = test system: Mycobacteroides abscessus; assay: Antimycobacterial activity against Mycobacterium abscessus ATCC 19977 assessed as bacterial growth inhibition incubated for 72 hrs by resazurin dye based broth microdilution method; format: functional, organism-based
How it was run: (§1)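 Broth microdilution in Middlebrook 7H9 with 10% ADC-Tween-80 (0.2% glycerol, 0.05% Tween-80), inoculum ~10⁶ cfu/mL. Compounds came from 10 mg/mL DMSO stocks and were tested as two-fold serial dilutions at 37 °C, 7 days for M. tuberculosis H37Rv and 72 h for NTM. Growth was read visually with PrestoBlue resazurin dye; MIC was the lowest concentration preventing growth. Triplicate determinations, each in duplicate.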

Staphylococcus aureus [2] = assay: Antibacterial activity against methicillin/ceftriaxone/meropenem-resistant Staphylococcus aureus NRS10186 clinical isolate assessed as bacterial growth inhibition incubated for 16 to 18 hrs by CLSI based antibiotic susceptibility testing method; format: functional; conditions: time 16-18 hrs
How it was run: (§2)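 Broth microdilution in cation-adjusted Mueller-Hinton broth. Compounds were tested at […], with levofloxacin as reference and medium-only controls. Plates were incubated at 37 °C for 16-18 h. MIC was the lowest concentration with no visible growth; three independent determinations, each in duplicate.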

Staphylococcus aureus [3] = assay: Antibacterial activity against methicillin/ceftriaxone-resistant Staphylococcus aureus NRS10194 clinical isolate assessed as bacterial growth inhibition incubated for 16 to 18 hrs by CLSI based antibiotic susceptibility testing method; format: functional; conditions: time 16-18 hrs; how it was run: as §2
Mycobacteroides chelonae = assay: Antimycobacterial activity against Mycobacteroides chelonae ATCC 35752 assessed as bacterial growth inhibition incubated for 72 hrs by resazurin dye based broth microdilution method; format: functional, organism-based; how it was run: as §1
Staphylococcus aureus [4] = assay: Antibacterial activity against methicillin/ceftriaxone/meropenem/vancomycin/teicoplanin-resistant Staphylococcus aureus VRS4 clinical isolate assessed as bacterial growth inhibition incubated for 16 to 18 hrs by CLSI based antibiotic susceptibility testing method; format: functional; conditions: time 16-18 hrs; how it was run: as §2
Staphylococcus aureus [5] = assay: Antibacterial activity against methicillin/ceftriaxone/meropenem/gentamycin/linezolid-resistant Staphylococcus aureus NRS10100 clinical isolate assessed as bacterial growth inhibition incubated for 16 to 18 hrs by CLSI based antibiotic susceptibility testing method; format: functional; conditions: time 16-18 hrs; how it was run: as §2
Klebsiella pneumoniae = assay: Antibacterial activity against Klebsiella pneumoniae BAA 1705 assessed as bacterial growth inhibition incubated for 16 to 18 hrs by CLSI based antibiotic susceptibility testing method; format: functional, organism-based; conditions: time 16-18 hrs; how it was run: as §2
[6] = Selectivity index, ratio of CC50 for African green monkey Vero cells to MIC for Staphylococcus aureus ATCC 29213; format: toxicity, cell-based; conditions: read-out: Selectivity Index
[7] = test system: Mycolicibacterium fortuitum; assay: Antimycobacterial activity against Mycobacterium fortuitum ATCC 6841 assessed as bacterial growth inhibition incubated for 72 hrs by resazurin dye based broth microdilution method; format: functional, organism-based; how it was run: as §1
Staphylococcus aureus [8] = assay: Antibacterial activity against methicillin/ceftriaxone/meropenem-resistant Staphylococcus aureus NRS10192 clinical isolate assessed as bacterial growth inhibition incubated for 16 to 18 hrs by CLSI based antibiotic susceptibility testing method; format: functional; conditions: time 16-18 hrs; how it was run: as §2
Staphylococcus aureus [9] = assay: Antibacterial activity against methicillin/ceftriaxone/meropenem-resistant Staphylococcus aureus NRS10129 clinical isolate assessed as bacterial growth inhibition incubated for 16 to 18 hrs by CLSI based antibiotic susceptibility testing method; format: functional; conditions: time 16-18 hrs; how it was run: as §2
Acinetobacter baumannii = assay: Antibacterial activity against Acinetobacter baumannii BAA 1605 assessed as bacterial growth inhibition incubated for 16 to 18 hrs by CLSI based antibiotic susceptibility testing method; format: functional, organism-based; conditions: time 16-18 hrs; how it was run: as §2
Staphylococcus aureus [10] = assay: Antibacterial activity against methicillin-sensitive Staphylococcus aureus ATCC 29213 clinical isolate assessed as bacterial growth inhibition incubated for 16 to 18 hrs by CLSI based antibiotic susceptibility testing method; format: functional; conditions: time 16-18 hrs; how it was run: as §2
Staphylococcus aureus [11] = assay: Antibacterial activity against methicillin/ceftriaxone/meropenem/gentamycin/linezolid-resistant Staphylococcus aureus NRS10119 clinical isolate assessed as bacterial growth inhibition incubated for 16 to 18 hrs by CLSI based antibiotic susceptibility testing method; format: functional; conditions: time 16-18 hrs; how it was run: as §2
Staphylococcus aureus [12] = assay: Antibacterial activity against methicillin/ceftriaxone/meropenem-resistant Staphylococcus aureus NRS10191 clinical isolate assessed as bacterial growth inhibition incubated for 16 to 18 hrs by CLSI based antibiotic susceptibility testing method; format: functional; conditions: time 16-18 hrs; how it was run: as §2
[13] = Cytotoxicity against African green monkey Vero cells by MTT assay; format: toxicity, cell-based; conditions: chlorocebus sabaeus
How it was run: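 Vero cells were seeded at ~10³ per well at 37 °C, 5% CO2. After 24 h, compounds were added at 5-100 mg/L for 72 h. […] was added for 4 h, formazan was dissolved in DMSO and read at 540 nm. CC50 was taken as the lowest concentration reducing viability by 50%; doxorubicin was the positive control; triplicate.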

Pseudomonas aeruginosa = assay: Antibacterial activity against Pseudomonas aeruginosa ATCC 27853 assessed as bacterial growth inhibition incubated for 16 to 18 hrs by CLSI based antibiotic susceptibility testing method; format: functional, organism-based; conditions: time 16-18 hrs; how it was run: as §2
Staphylococcus aureus [14] = assay: Antibacterial activity against methicillin/ceftriaxone/meropenem-resistant Staphylococcus aureus NRS10198 clinical isolate assessed as bacterial growth inhibition incubated for 16 to 18 hrs by CLSI based antibiotic susceptibility testing method; format: functional; conditions: time 16-18 hrs; how it was run: as §2
Staphylococcus aureus [15] = assay: Antibacterial activity against methicillin/ceftriaxone/meropenem/gentamycin/vancomycin/teicoplanin-resistant Staphylococcus aureus VRS1 clinical isolate assessed as bacterial growth inhibition incubated for 16 to 18 hrs by CLSI based antibiotic susceptibility testing method; format: functional; conditions: time 16-18 hrs; how it was run: as §2
[16] = test system: Mycobacterium tuberculosis; assay: Antimycobacterial activity against Mycobacterium tuberculosis H37Rv ATCC 27294 assessed as bacterial growth inhibition incubated for 7 days by resazurin dye based broth microdilution method; format: functional; conditions: H37Rv ATCC 27294, 168 h, time 7 day; how it was run: as §1
Escherichia coli = assay: Antibacterial activity against Escherichia coli ATCC 25922 assessed as bacterial growth inhibition incubated for 16 to 18 hrs by CLSI based antibiotic susceptibility testing method; format: functional, organism-based; conditions: time 16-18 hrs; how it was run: as §2
Staphylococcus aureus [17] = assay: Antibacterial activity against methicillin/ceftriaxone/meropenem-resistant Staphylococcus aureus NRS10193 clinical isolate assessed as bacterial growth inhibition incubated for 16 to 18 hrs by CLSI based antibiotic susceptibility testing method; format: functional; conditions: time 16-18 hrs; how it was run: as §2
Staphylococcus aureus [18] = assay: Antibacterial activity against methicillin/ceftriaxone/meropenem/vancomycin/teicoplanin-resistant Staphylococcus aureus VRS12 clinical isolate assessed as bacterial growth inhibition incubated for 16 to 18 hrs by CLSI based antibiotic susceptibility testing method; format: functional; conditions: time 16-18 hrs; how it was run: as §2
Staphylococcus aureus [19] = assay: Antibacterial activity against Staphylococcus aureus ATCC 29213 assessed as bacterial growth inhibition incubated for 16 to 18 hrs by CLSI based antibiotic susceptibility testing method; format: functional; conditions: time 16-18 hrs; how it was run: as §2

Row | Structure (SMILES) | growth inhibition (GI) [1] | MIC (Staphylococcus aureus [2]) [µg/mL] | MIC (Staphylococcus aureus [3]) [µg/mL] | growth inhibition (GI) (Mycobacteroides chelonae) | MIC (Staphylococcus aureus [4]) [µg/mL] | MIC (Staphylococcus aureus [5]) [µg/mL] | growth inhibition (GI) (Klebsiella pneumoniae) | selectivity ratio [6] | growth inhibition (GI) [7] | MIC (Staphylococcus aureus [8]) [µg/mL] | MIC (Staphylococcus aureus [9]) [µg/mL] | growth inhibition (GI) (Acinetobacter baumannii) | MIC (Staphylococcus aureus [10]) [µg/mL] | MIC (Staphylococcus aureus [11]) [µg/mL] | MIC (Staphylococcus aureus [12]) [µg/mL] | CC50 [13] [µg/mL] | growth inhibition (GI) (Pseudomonas aeruginosa) | MIC (Staphylococcus aureus [14]) [µg/mL] | MIC (Staphylococcus aureus [15]) [µg/mL] | MIC [16] [µg/mL] | other results
1 | O=C(CN1C(=O)c2cccc3cccc(c23)C1=O)NC1CCN(C(=S)NC2CCCCCC2)CC1 | inactive | 0.5 (≈ 1.01 µM) | 1 (≈ 2.03 µM) | inactive | 1 (≈ 2.03 µM) | 0.5 (≈ 1.01 µM) | inactive | > 200 | inactive | 1 (≈ 2.03 µM) | 1 (≈ 2.03 µM) | inactive | 1 (≈ 2.03 µM) | 0.5 (≈ 1.01 µM) | 0.5 (≈ 1.01 µM) | > 100 | inactive | 1 (≈ 2.03 µM) | 1 (≈ 2.03 µM) | > 64 | growth inhibition (GI) (Escherichia coli): inactive; MIC (Staphylococcus aureus [17]): 0.5 µg/mL (≈ 1.01 µM); MIC (Staphylococcus aureus [18]): 1 µg/mL (≈ 2.03 µM); MIC (Staphylococcus aureus [19]): 0.5 µg/mL (≈ 1.01 µM)
2 | O=C(CN1C(=O)c2cccc3cccc(c23)C1=O)N1CCC(NC(=S)Nc2ccccc2)CC1 | inactive | 0.25 (≈ 0.529 µM) | 1 (≈ 2.12 µM) | inactive | 0.25 (≈ 0.529 µM) | 1 (≈ 2.12 µM) | inactive | > 200 | inactive | 0.25 (≈ 0.529 µM) | 1 (≈ 2.12 µM) | inactive | 1 (≈ 2.12 µM) | 0.25 (≈ 0.529 µM) | 0.25 (≈ 0.529 µM) | > 100 | inactive | 0.25 (≈ 0.529 µM) | 0.5 (≈ 1.06 µM) | > 64 | growth inhibition (GI) (Escherichia coli): inactive; MIC (Staphylococcus aureus [17]): 0.25 µg/mL (≈ 0.529 µM); MIC (Staphylococcus aureus [18]): 0.5 µg/mL (≈ 1.06 µM); MIC (Staphylococcus aureus [19]): 0.5 µg/mL (≈ 1.06 µM)
3 | O=C(CN1C(=O)c2cccc3cccc(c23)C1=O)N1CCC(NC(=S)NC2CCCCCC2)CC1 | inactive | 0.25 (≈ 0.507 µM) | 0.25 (≈ 0.507 µM) | inactive | 0.25 (≈ 0.507 µM) | 0.25 (≈ 0.507 µM) | inactive | > 400 | inactive | 0.25 (≈ 0.507 µM) | 0.25 (≈ 0.507 µM) | inactive | 0.25 (≈ 0.507 µM) | 0.25 (≈ 0.507 µM) | 0.25 (≈ 0.507 µM) | > 100 | inactive | 0.25 (≈ 0.507 µM) | 0.25 (≈ 0.507 µM) | > 64 | growth inhibition (GI) (Escherichia coli): inactive; MIC (Staphylococcus aureus [17]): 0.25 µg/mL (≈ 0.507 µM); MIC (Staphylococcus aureus [18]): 0.25 µg/mL (≈ 0.507 µM); MIC (Staphylococcus aureus [19]): 0.25 µg/mL (≈ 0.507 µM)
4 | O=C(CN1C(=O)c2cccc3cccc(c23)C1=O)N1CCN(C(=S)NC2CCCCC2)CC1 | inactive | 0.125 (≈ 0.269 µM) | 0.125 (≈ 0.269 µM) | inactive | 0.25 (≈ 0.538 µM) | 0.5 (≈ 1.08 µM) | inactive | > 400 | inactive | 0.125 (≈ 0.269 µM) | 0.25 (≈ 0.538 µM) | inactive | 0.125 (≈ 0.269 µM) | 0.25 (≈ 0.538 µM) | 0.25 (≈ 0.538 µM) | > 100 | inactive | 0.25 (≈ 0.538 µM) | 0.25 (≈ 0.538 µM) | > 64 | growth inhibition (GI) (Escherichia coli): inactive; MIC (Staphylococcus aureus [17]): 0.25 µg/mL (≈ 0.538 µM); MIC (Staphylococcus aureus [18]): 0.25 µg/mL (≈ 0.538 µM); MIC (Staphylococcus aureus [19]): 0.25 µg/mL (≈ 0.538 µM)
5 | O=C(CN1C(=O)c2cccc3cccc(c23)C1=O)NC1CCN(C(=S)NC2CCCCC2)CC1 | inactive | 0.125 (≈ 0.261 µM) | 0.25 (≈ 0.522 µM) | inactive | 0.25 (≈ 0.522 µM) | 0.25 (≈ 0.522 µM) | inactive | > 40 | inactive | 0.25 (≈ 0.522 µM) | 0.5 (≈ 1.04 µM) | inactive | 0.25 (≈ 0.522 µM) | 0.125 (≈ 0.261 µM) | 0.125 (≈ 0.261 µM) | > 10 | inactive | 0.25 (≈ 0.522 µM) | 0.5 (≈ 1.04 µM) | > 64 | growth inhibition (GI) (Escherichia coli): inactive; MIC (Staphylococcus aureus [17]): 0.125 µg/mL (≈ 0.261 µM); MIC (Staphylococcus aureus [18]): 0.25 µg/mL (≈ 0.522 µM); MIC (Staphylococcus aureus [19]): 0.25 µg/mL (≈ 0.522 µM)
